Results on 34 molecules are retold here after ChEMBL document CHEMBL1154385, “(4-Piperidinyl)-piperazine: a new platform for acetyl-CoA carboxylase inhibitors” (Bioorg Med Chem Lett, 2009).

Each structure is given as a SMILES string.

One series has as its target Acetyl-CoA carboxylase (Homo sapiens, UniProt Q13085+O00763). Briefly: Inhibition of partially purified human liver ACC1/2.
Series [1] has as its system HepG2. Briefly: Induction of fatty acid oxidation in human HepG2 cells after 48 hrs. The series is classed as functional, cell-based. In outline:
(§1)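 HepG2 cells. Fatty acid synthesis read as decreased [¹⁴C] acetate incorporation into cellular lipids, reported as IC₅₀. Fatty acid oxidation read as T₂O generated in the culture medium, reported as EC₅₀.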

Series [2] has as its system HepG2. Nature of the series: Inhibition of fatty acid synthesis in human HepG2 cells after 48 hrs. Format: functional, cell-based. Conditions: for IC50: Homo sapiens, HepG2, 48 h. In outline:
as §1

The next series has as its target Acetyl-CoA carboxylase 1 (Homo sapiens, UniProt Q13085). Nature of the series: Inhibition of human recombinant ACC1. In outline:
(§2)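 Recombinant human ACC1 and ACC2 enzymes; activity read as inhibition of malonyl-CoA synthesis.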

A further series concerns the target Acetyl-CoA carboxylase 2 (Homo sapiens, UniProt O00763). Briefly: Inhibition of human recombinant ACC2. In outline:
as §2

Series [3] is described as follows: Metabolic stability in human liver microsome assessed as drug remaining at 5 uM after 15 mins. The series is classed as ADME. Conditions: liver microsomes, read-out: Activity. Summed up: (§3)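 Compound at 5 µM incubated at 37 °C for 15 min with 1 mg/mL human or rat liver microsomes. Cofactors: 1.5 mM glucose-6-phosphate, 0.16 mM NADP, 1 U/mL glucose-6-phosphate dehydrogenase. Medium: 250 mM phosphate buffer, 2.4 mM MgCl₂, 69 mM KCl. Compound measured by LC–MS/MS at 0 and 15 min; % remaining reported.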

A short description of series [4]: Metabolic stability in rat liver microsome assessed as drug remaining at 5 uM after 15 mins. The series is classed as ADME. Conditions: liver microsomes, read-out: Activity. Summed up:
as §3
In general terms: Liver microsomes are vesicles of endoplasmic reticulum, rich in cytochrome P450 enzymes.

Series [5] in a line: Cmax in Sprague-Dawley rat at 10 mg/kg, po. Format: ADME, organism-based. On the set-up: dose 10 mg/kg, route oral. Conditions: in vivo. Summed up: (§4)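 Male Sprague-Dawley rats given a single oral dose of 10 mg/kg; plasma exposure parameters taken from the plasma profile.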
Series [6] in a line: Tmax in Sprague-Dawley rat at 10 mg/kg, po. Further details: dose 10 mg/kg, route oral. The conditions noted are these: in vivo. The series is classed as ADME, organism-based. Summed up:
as §4

The nature of series [7]: AUC in Sprague-Dawley rat at 10 mg/kg, po. The conditions noted are these: plasma. Further details: dose 10 mg/kg, route oral. The series is classed as ADME, organism-based. In outline:
as §4

Acetyl-CoA carboxylase 2, sequence (O00763 whole entry): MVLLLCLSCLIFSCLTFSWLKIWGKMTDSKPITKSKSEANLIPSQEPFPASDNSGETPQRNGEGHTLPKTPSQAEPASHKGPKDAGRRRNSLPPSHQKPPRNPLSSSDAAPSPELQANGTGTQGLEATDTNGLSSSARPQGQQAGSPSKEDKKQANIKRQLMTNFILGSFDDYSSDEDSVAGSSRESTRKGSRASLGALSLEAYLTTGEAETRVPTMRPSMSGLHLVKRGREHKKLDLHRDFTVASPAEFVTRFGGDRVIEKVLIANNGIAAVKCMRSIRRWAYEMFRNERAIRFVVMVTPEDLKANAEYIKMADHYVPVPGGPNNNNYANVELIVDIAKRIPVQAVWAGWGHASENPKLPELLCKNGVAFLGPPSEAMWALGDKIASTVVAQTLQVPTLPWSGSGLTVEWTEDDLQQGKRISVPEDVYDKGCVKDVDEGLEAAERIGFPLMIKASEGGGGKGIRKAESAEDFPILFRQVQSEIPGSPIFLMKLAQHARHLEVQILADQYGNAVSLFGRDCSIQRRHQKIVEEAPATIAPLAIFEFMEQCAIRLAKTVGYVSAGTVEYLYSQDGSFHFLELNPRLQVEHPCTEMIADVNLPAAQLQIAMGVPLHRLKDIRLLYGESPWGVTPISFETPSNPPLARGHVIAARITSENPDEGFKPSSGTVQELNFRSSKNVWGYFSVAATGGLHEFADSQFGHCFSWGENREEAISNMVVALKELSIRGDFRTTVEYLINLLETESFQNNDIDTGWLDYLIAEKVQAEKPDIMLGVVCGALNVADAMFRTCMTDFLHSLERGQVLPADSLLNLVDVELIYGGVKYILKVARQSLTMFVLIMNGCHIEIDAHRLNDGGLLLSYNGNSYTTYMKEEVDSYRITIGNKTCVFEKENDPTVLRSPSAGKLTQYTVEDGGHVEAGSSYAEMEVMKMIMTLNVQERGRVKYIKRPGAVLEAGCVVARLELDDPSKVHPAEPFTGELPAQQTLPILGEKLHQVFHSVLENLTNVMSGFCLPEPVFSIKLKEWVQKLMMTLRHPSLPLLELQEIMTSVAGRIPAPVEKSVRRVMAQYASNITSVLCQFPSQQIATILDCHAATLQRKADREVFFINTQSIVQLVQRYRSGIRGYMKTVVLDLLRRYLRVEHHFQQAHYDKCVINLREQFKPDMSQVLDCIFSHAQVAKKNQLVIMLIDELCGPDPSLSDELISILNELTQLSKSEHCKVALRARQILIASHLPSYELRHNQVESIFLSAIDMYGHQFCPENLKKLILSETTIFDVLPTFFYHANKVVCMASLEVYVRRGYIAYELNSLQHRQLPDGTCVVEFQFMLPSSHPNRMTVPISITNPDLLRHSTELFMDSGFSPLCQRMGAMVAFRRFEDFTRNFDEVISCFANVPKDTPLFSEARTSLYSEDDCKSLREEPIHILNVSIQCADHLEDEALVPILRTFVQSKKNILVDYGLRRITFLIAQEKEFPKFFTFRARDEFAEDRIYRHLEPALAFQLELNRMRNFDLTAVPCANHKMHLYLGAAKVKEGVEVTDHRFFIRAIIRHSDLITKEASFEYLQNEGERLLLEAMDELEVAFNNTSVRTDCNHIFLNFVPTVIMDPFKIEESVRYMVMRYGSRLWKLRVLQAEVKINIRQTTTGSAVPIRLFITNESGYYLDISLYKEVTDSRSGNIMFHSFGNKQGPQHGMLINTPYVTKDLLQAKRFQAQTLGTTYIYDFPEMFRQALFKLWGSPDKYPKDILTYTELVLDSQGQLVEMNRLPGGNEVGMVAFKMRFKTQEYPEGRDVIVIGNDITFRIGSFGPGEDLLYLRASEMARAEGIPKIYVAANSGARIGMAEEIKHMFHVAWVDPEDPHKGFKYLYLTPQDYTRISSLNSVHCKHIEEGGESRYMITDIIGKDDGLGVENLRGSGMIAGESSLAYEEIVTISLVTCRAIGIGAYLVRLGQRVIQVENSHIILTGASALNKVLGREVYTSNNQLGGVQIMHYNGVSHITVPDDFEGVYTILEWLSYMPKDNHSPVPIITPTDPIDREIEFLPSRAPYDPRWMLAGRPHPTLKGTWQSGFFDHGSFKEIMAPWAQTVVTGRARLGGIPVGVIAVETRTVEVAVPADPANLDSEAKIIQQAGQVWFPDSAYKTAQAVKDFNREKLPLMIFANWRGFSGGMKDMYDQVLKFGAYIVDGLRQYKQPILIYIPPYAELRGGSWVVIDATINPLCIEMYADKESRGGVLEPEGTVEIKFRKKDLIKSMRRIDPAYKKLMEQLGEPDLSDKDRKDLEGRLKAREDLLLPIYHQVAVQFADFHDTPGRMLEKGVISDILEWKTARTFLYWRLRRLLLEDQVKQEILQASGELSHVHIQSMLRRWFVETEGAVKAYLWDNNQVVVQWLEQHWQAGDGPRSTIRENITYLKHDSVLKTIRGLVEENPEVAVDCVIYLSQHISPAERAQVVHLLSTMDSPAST

On to `COC(=O)N1CCC(C(=O)N2CCC(N3CCN(C(=O)c4cc(-c5ccccc5)nc(-c5ccccc5)c4)CC3)CC2)CC1`, for which the IC50 (commonly the concentration that inhibits the measured activity by half) at Acetyl-CoA carboxylase is given as 102 nM.

On Acetyl-CoA carboxylase, `Cc1cc(C(=O)N2CCC(N3CCN(C(=O)c4cc(-c5ccccc5)nc(-c5ccccc5)c4)CC3)CC2)c(C)o1` gave an IC50 of 157 nM.

In the case of `CC(=O)N1CCC(C(=O)N2CCC(N3CCN(C(=O)c4cc(-c5ccccc5)nc(-c5ccccc5)c4)CC3)CC2)CC1`, the Activity in the series with HepG2 [1] was 148%. The “inhibition (INH)” value in the series on HepG2 [2] is 72%. At Acetyl-CoA carboxylase, this molecule displayed an IC50 of 126 nM.

For `CO[C@H]1CC[C@H](C(=O)N2CCC(N3CCN(C(=O)c4cc(-c5ccccc5)nc(-c5ccccc5)c4)CC3)CC2)CC1`, the IC50 at Acetyl-CoA carboxylase was 155 nM.

Molecule `CCC(=O)N1CCC(C(=O)N2CCC(N3CCN(C(=O)c4cc(-c5ccccc5)nc(-c5ccccc5)c4)CC3)CC2)CC1` registered an IC50 against Acetyl-CoA carboxylase of 115 nM.

Turning to `O=C(c1ccccc1)N1CCC(C(=O)N2CCC(N3CCN(C(=O)c4cc(-c5ccccc5)nc(-c5ccccc5)c4)CC3)CC2)CC1`, at Acetyl-CoA carboxylase, the IC50 worked out at 290 nM.

Turning to `COCC(=O)N1CCC(C(=O)N2CCC(N3CCN(C(=O)c4cc(-c5ccccc5)nc(-c5ccccc5)c4)CC3)CC2)CC1`, the IC50 against Acetyl-CoA carboxylase was 169 nM.

Turning to `O=C(CO)N1CCC(C(=O)N2CCC(N3CCN(C(=O)c4cc(-c5ccccc5)nc(-c5ccccc5)c4)CC3)CC2)CC1`, the IC50 against Acetyl-CoA carboxylase came to 102 nM.

On Acetyl-CoA carboxylase, `CC(C)OC(=O)N1CCC(C(=O)N2CCC(N3CCN(C(=O)c4cc(-c5ccccc5)nc(-c5ccccc5)c4)CC3)CC2)CC1` registered an IC50 of 411 nM.

Consider `NC(=O)N1CCC(C(=O)N2CCC(N3CCN(C(=O)c4cc(-c5ccccc5)nc(-c5ccccc5)c4)CC3)CC2)CC1`, for which the IC50 on Acetyl-CoA carboxylase was found to be 151 nM.

Regarding `CC(=O)N1CCC(C(=O)N2CCC(N3CCN(C(=O)c4cc(-c5ccccc5)nc(-c5ccc(F)cc5)c4)CC3)CC2)CC1`, the IC50 against Acetyl-CoA carboxylase was 184 nM.

`CC(=O)N1CCC(C(=O)N2CCC(N3CCN(C(=O)c4cc(-c5ccc(C)cc5)nc(-c5ccc(C)cc5)c4)CC3)CC2)CC1` registered an Activity in the series with HepG2 [1] of 176%. Further, in the series with HepG2 [1] (Homo sapiens, HepG2, 48 h), the EC50 (as a rule, the concentration needed to bring the measured effect to its halfway point) turned out to be 580 nM. In the series with HepG2 [2], the “inhibition (INH)” value amounted to 77%. Also, the IC50 in the series on HepG2 [2] was determined as 340 nM; on Acetyl-CoA carboxylase 1, 101 nM; on Acetyl-CoA carboxylase 2, 23 nM; against Acetyl-CoA carboxylase, 76 nM. For the same molecule, the results for the remaining at 0.25 h, 5 µM in series [3] and in series [4] were 87% and 96%, respectively. Further, in series [5], the concentration peaked (Cmax) at 107 ng/mL. Moreover, the Tmax (commonly the time at which the peak concentration occurs) in series [6] was found to be 4 h. Also, the AUC (as a rule, concentration integrated over time) in series [7] came to 1000 ng·h/mL.

As for `COc1ccc(-c2cc(C(=O)N3CCN(C4CCN(C(=O)C5CCN(C(C)=O)CC5)CC4)CC3)cc(-c3ccc(OC)cc3)n2)cc1`, in the series on HepG2 [1], the Activity came to 167%. Further, the “inhibition (INH)” value in the series with HepG2 [2] is recorded as 77%. The molecule also gave an IC50 against Acetyl-CoA carboxylase of 68 nM.

`CC(=O)N1CCC(C(=O)N2CCC(N3CCN(C(=O)c4cc(-c5ccc(O)cc5)nc(-c5ccc(O)cc5)c4)CC3)CC2)CC1` yielded an Activity in the series with HepG2 [1] of 123%. Also, in the series on HepG2 [2], the “inhibition (INH)” value came out at 29%. At Acetyl-CoA carboxylase, this molecule came in with an IC50 of 52 nM.

As to `CC(=O)N1CCC(C(=O)N2CCC(N3CCN(C(=O)c4cc(-c5ccc(CO)cc5)nc(-c5ccc(CO)cc5)c4)CC3)CC2)CC1`, the Activity in the series on HepG2 [1] amounted to 120%. Moreover, the IC50 against Acetyl-CoA carboxylase worked out at 32 nM.

Regarding `CC(=O)N1CCC(C(=O)N2CCC(N3CCN(C(=O)c4cc(-c5cccc(C(N)=O)c5)nc(-c5cccc(C(N)=O)c5)c4)CC3)CC2)CC1`, the Activity with HepG2 [1] came to 94%. The IC50 at Acetyl-CoA carboxylase came out at 73 nM.

Molecule `CC(=O)N1CCC(C(=O)N2CCC(N3CCN(C(=O)c4cc(-c5ccc(C(N)=O)cc5)nc(-c5ccc(C(N)=O)cc5)c4)CC3)CC2)CC1` gave an Activity with HepG2 [1] of 135%. On Acetyl-CoA carboxylase, this molecule yielded an IC50 of 67 nM.

In the case of `CNC(=O)N1CCC(C(=O)N2CCC(N3CCN(C(=O)c4cc(-c5ccccc5)nc(-c5ccccc5)c4)CC3)CC2)CC1`, at Acetyl-CoA carboxylase, the IC50 is 95 nM.

On Acetyl-CoA carboxylase, `CN(C)C(=O)N1CCC(C(=O)N2CCC(N3CCN(C(=O)c4cc(-c5ccccc5)nc(-c5ccccc5)c4)CC3)CC2)CC1` registered an IC50 of 169 nM.

In turn, `CS(=O)(=O)N1CCC(C(=O)N2CCC(N3CCN(C(=O)c4cc(-c5ccccc5)nc(-c5ccccc5)c4)CC3)CC2)CC1` showed an IC50 at Acetyl-CoA carboxylase of 248 nM.

In turn, `CC(=O)N1CCC(C(=O)N2CCC(N3CCN(C(=O)c4cc(-c5cccc(F)c5)nc(-c5cccc(F)c5)c4)CC3)CC2)CC1` gave an IC50 against Acetyl-CoA carboxylase of 131 nM.

The molecule `O=C(c1cc(-c2ccccc2)nc(-c2ccccc2)c1)N1CCN(C2CCN(C(=O)N3CCOCC3)CC2)CC1` registered a half-inhibitory concentration (IC50) against Acetyl-CoA carboxylase of 869 nM.

As for `O=C(c1ccccc1)N1CCC(N2CCN(C(=O)c3cc(-c4ccccc4)nc(-c4ccccc4)c3)CC2)CC1`, on Acetyl-CoA carboxylase, the IC50 is reported as 693 nM.

The molecule `O=C(c1cc(-c2ccccc2)nc(-c2ccccc2)c1)N1CCN(C2CCN(C(=O)C3CCCCC3)CC2)CC1` came in with a half-maximal inhibitory concentration (IC50) at Acetyl-CoA carboxylase of 244 nM.

Regarding `O=C(c1cc(-c2ccccc2)nc(-c2ccccc2)c1)N1CCN(C2CCN(C(=O)N3CCCCC3)CC2)CC1`, on Acetyl-CoA carboxylase, the IC50 was 434 nM.

At Acetyl-CoA carboxylase, `O=C(c1c2ccccc2cc2ccccc12)N1CCN(C2CCN(C(=O)C3CCCC3)CC2)CC1` returned an IC50 of 95 nM.

`O=C(c1ccco1)N1CCC(N2CCN(C(=O)c3c4ccccc4cc4ccccc34)CC2)CC1`: on Acetyl-CoA carboxylase, the concentration for half-maximal inhibition (IC50) amounted to 161 nM.

Regarding `Cc1cc(C(=O)N2CCC(N3CCN(C(=O)c4c5ccccc5cc5ccccc45)CC3)CC2)c(C)o1`, the IC50 on Acetyl-CoA carboxylase is 60 nM.

Consider `O=C(c1c2ccccc2cc2ccccc12)N1CCN(C2CCN(C(=O)C3CCCCC3)CC2)CC1`, for which the IC50 on Acetyl-CoA carboxylase is 91 nM.

`O=C(Cc1ccccc1)N1CCC(N2CCN(C(=O)c3c4ccccc4cc4ccccc34)CC2)CC1` had an IC50 against Acetyl-CoA carboxylase of 2112 nM.

At Acetyl-CoA carboxylase, `O=C(c1c2ccccc2cc2ccccc12)N1CCN(C2CCN(C(=O)N3CCOCC3)CC2)CC1` registered an IC50 of 239 nM.

As for `O=C(c1c2ccccc2cc2ccccc12)N1CCN(C2CCN(C(=O)N3CCCCC3)CC2)CC1`, the IC50 against Acetyl-CoA carboxylase was found to be 121 nM.

With `O=C(c1ccccc1)N1CCC(N2CCN(C(=O)c3c4ccccc4cc4ccccc34)CC2)CC1`, on Acetyl-CoA carboxylase, the IC50 is 66 nM.

With `O=C(c1c2ccccc2cc2ccccc12)N1CCC(N2CCC[C@@H](C(=O)N3CCOCC3)C2)CC1`, the IC50 came out at 840 nM with HepG2 [2], 456 nM on Acetyl-CoA carboxylase 1, 194 nM on Acetyl-CoA carboxylase 2 and 116 nM on Acetyl-CoA carboxylase. The remaining at 0.25 h, 5 µM in [3] turned out to be 52%.
